Here are results for six compounds from ChEMBL document CHEMBL1153034, “Antileishmaniasis activity of flavonoids from Consolida oliveriana” (J Nat Prod, 2009).

Series [1] is described as follows: Ratio of compound IC50 to glucatim IC50 for BALB/c mouse J774.2 cells. The conditions noted are these: read-out: Ratio IC50. Format: ADME, cell-based.
In series [2] the test system is Leishmania peruviana. The series is described as follows: Inhibition of succinate catabolite excretion in Leishmania peruviana promastigotes at IC25 after 96 hrs by NMR spectroscopy. It counts as functional. Summed up:
(§1)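 Promastigotes of L. (V.) peruviana or L. (V.) braziliensis in MTL medium (initial 5 × 10⁵ cells/mL) received drug at IC25; controls were untreated. After 96 h at 28 °C, cells were spun down at 1500 rpm for 10 min. Excreted end metabolites in the cell-free medium were identified by ¹H NMR and compared with fresh medium and untreated cultures.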

Series [3] relates to Leishmania peruviana. Put plainly: Antileishmanial activity against Leishmania peruviana in BALB/c mouse J774.2 cells assessed as reduction of morphological conversion to parasite amastigote number per cell measured on day 10 by Giemsa staining relative to control. Format: functional. On the set-up: scale not given: the % may be the effect or the level left.
For series [4], the system named is Leishmania peruviana. Put plainly: Antileishmanial activity against Leishmania peruviana assessed as disruption of parasite cytoplasm at IC25 after 96 hrs by transmission electron microscopy. It counts as functional, organism-based. Summed up:
(§2)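 L. (V.) peruviana MHOM/PE/1984/LC26 or L. (V.) braziliensis MHOM/BR/1975/M2904 promastigotes at 5 × 10⁶ cells/mL in MTL medium plus 10% inactivated FBS, in air at 28 °C, with drug at IC25 for 96 h. Pellets were PBS-washed, fixed 2 h at 4 °C in 2% (v/v) p-formaldehyde-glutaraldehyde in 0.05 M cacodylate (pH 7.4), and examined by TEM against untreated parasites.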

Series [5] has as its system Leishmania peruviana. The series is described as follows: Inhibition of acetate catabolite excretion in Leishmania peruviana promastigotes at IC25 after 96 hrs by NMR spectroscopy. It counts as functional. Summed up:
as §1

In series [6] the test system is Leishmania peruviana. Put plainly: Antileishmanial activity against Leishmania peruviana infected in BALB/c mouse J774.2 cells assessed as decrease in parasite infection rate measured on day 10 relative to control. It counts as functional. On the set-up: scale not given: the % may be the effect or the level left.
For series [7], the system named is Leishmania peruviana. The series is described as follows: Antileishmanial activity against Leishmania peruviana assessed as abundance of morphologically altered glycosomes at IC25 after 96 hrs by transmission electron microscopy. Format: functional, organism-based.
The test system of series [8] is Leishmania peruviana. Put plainly: Antileishmanial activity against intracellular Leishmania peruviana amastigotes after 10 days by Giemsa staining.
The test system of series [9] is Leishmania peruviana. The series is described as follows: Effect on pyruvate catabolite excretion in Leishmania peruviana promastigotes at IC25 after 96 hrs by NMR spectroscopy. It counts as functional, organism-based. Summed up: as §1
Another series has as its system J774.2. The series is described as follows: Cytotoxicity against BALB/c mouse J774.2 cells after 72 hrs by trypan blue assay. Format: cell-based. Summed up: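 J774.2 macrophages in MEM with 10% inactivated FBS, pH 7.2, seeded at 10⁵ cells/mL, 2 days at 37 °C in 5% CO₂. Fresh medium with compound at 100, 50, 25, 10 and 1 µM, 72 h. Dead cells counted by trypan blue (0.1% in phosphate buffer); viability relative to control. IC50 by linear regression of K_c values.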

The nature of series [10]: Ratio of compound IC50 to pentostam IC50 for BALB/c mouse J774.2 cells. It counts as ADME, cell-based. The conditions noted are these: read-out: Ratio IC50.
In series [11] the test system is Leishmania peruviana. Put plainly: Increase in L-alanine catabolite excretion in Leishmania peruviana promastigotes at IC25 after 96 hrs by NMR spectroscopy. Format: functional, organism-based. Summed up:
as §1

The test system of series [12] is Leishmania peruviana. Put plainly: Effect on glycerol catabolite excretion in Leishmania peruviana promastigotes at IC25 after 96 hrs by NMR spectroscopy. It counts as functional, organism-based. Summed up: as §1
For series [13], the system named is Leishmania peruviana. The series is described as follows: Antileishmanial activity against extracellular Leishmania peruviana promastigotes after 72 hrs. Format: functional, organism-based. Summed up:
(§3)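 Promastigotes grown in MTL medium plus 10% inactivated FBS, air atmosphere, 28 °C. Compounds at 100, 50, 25, 10 and 1 µM, DMSO 0.1%. Parasites counted in a Neubauer hemocytometer at 24, 48 and 72 h. Average of three separate determinations.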

Series [14] has as its system Leishmania braziliensis. Put plainly: Antileishmanial activity against intracellular Leishmania braziliensis amastigotes after 72 hrs by Giemsa staining. Format: functional, organism-based.
The test system of series [15] is Leishmania peruviana. The series is described as follows: Antileishmanial activity against Leishmania peruviana assessed as induction of death of parasite with distortion of parasite body at IC25 after 96 hrs by transmission electron microscopy. Format: functional, organism-based. Summed up: as §2
For series [16], the system named is Leishmania braziliensis. The series is described as follows: Antileishmanial activity against extracellular Leishmania braziliensis promastigotes after 72 hrs. Format: functional, organism-based. Summed up: as §3
[17] abbreviates: Mus musculus, BALB/c, J774.2, 72 h.

Activity calls are given as the source filed them. No cut-off for these calls is given here.

What is called IC50 is the concentration needed to halve the response being measured. With `CC(=O)Oc1cc(OC(C)=O)c2c(=O)c(OC(C)=O)c(-c3ccc(OC(C)=O)c(OC(C)=O)c3)oc2c1`, the selectivity ratio in [1] and in [10] was 10 throughout. The “inhibition (INH)” value with Leishmania peruviana [2] and in the series on Leishmania peruviana [5] was 30% in each case. In addition, the Activity in the series on Leishmania peruviana [3] turned out to be 72%; in the series with Leishmania peruviana [6], 40%. The outcome with Leishmania peruviana [4], in the series with Leishmania peruviana [7], in the series on Leishmania peruviana [8], in the series on Leishmania peruviana [9], with Leishmania peruviana [11] and in the series with Leishmania peruviana [12] was Active. Further, the result in the series on Leishmania braziliensis [14] and in the series with Leishmania peruviana [15] was Active. The IC50 is 109 µM in the series on J774.2 (setting [17]); 11.2 µM in the series on Leishmania peruviana [13] (Leishmania peruviana, 72 h); 46.8 µM in the series with Leishmania braziliensis [16] (Leishmania braziliensis, 72 h).
Consider `CC(=O)OC[C@H]1O[C@@H](Oc2c(-c3ccc(O)c(O)c3)oc3cc(O)cc(O)c3c2=O)[C@H](O)[C@@H](O)[C@H]1O`, for which the IC50 in the series on J774.2 (setting [17]) amounted to 61.3 µM; with Leishmania peruviana [13] (Leishmania peruviana, 72 h), 87 µM; in the series on Leishmania braziliensis [16] (Leishmania braziliensis, 72 h) it was 51.6 µM.
On the same counts, the results for `O=c1c(O)c(-c2ccc(O)c(O)c2)oc2cc(O)cc(O)c12` [QUERCETIN] are 125 µM, 60 µM and 30.5 µM.
The matching figures for `O=c1c(O[C@@H]2O[C@H](CO)[C@H](O)[C@H](O)[C@H]2O)c(-c2ccc(O)cc2)oc2cc(O)cc(O)c12` [TRIFOLIN]: 161 µM, 53.3 µM and 52.5 µM.
On the same counts, the results for `O=c1c(O)c(-c2ccc(O)cc2)oc2cc(O)cc(O)c12` [KAEMPFEROL] are 53.7 µM, 71.3 µM and 53.6 µM.
With MEGLUMINE ANTIMONATE, the half-inhibitory concentration (IC50) was 15.2 µM in the series on J774.2 (j774.2), 15.3 µM with Leishmania peruviana [13] and 25.6 µM with Leishmania braziliensis [16].
